A selection: hits, their analogues and other compounds. The true share with any hit is near 11%.
Diaph inh CS: counter-screen for diaphorase-based assays: diaphorase inhibitors and chemical oxidizers; diaphorase resazurin-to-resorufin fluorescence, NADH, 16 min; bacterial (C. kluyveri) enzyme, not human; inhibition, % at 20 µM; 190,000 tested, 0.69% active;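 active = primary screen inhibition at 20 µM above a set limit, cut at about 50% in these data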;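 also: plate controls were DMSO with full reaction for no effect and wells lacking NADH for full effect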
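Assay system: diaphorase enzyme from Clostridium kluyveri; Input: enzyme working solution with 0.14 U/mL diaphorase; Timing: 16 min at room temperature; Technique: resorufin fluorescence, excitation 544 nm, emission 590 nm; Benchmarks: positive control minus NADH, DMSO neutral control.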
WT yeast gro inh: growth inhibition of WT yeast, mitochondrial fusion screen. AID 1362. inhibition, % at 10 µM. mitochondrial fusion phenotypic screen, WT strain. 190,000 tested, 2.1% active; in the data active = inhibition above about 58%; tested in S. cerevisiae
Diaph act CS: diaphorase activation or chemical reduction counter-screen. Diaphorase/resazurin coupled assay, resorufin fluorescence, 16 min; stronger effect = higher value; 1 = vehicle wells, 0 = NADH-free wells. activation factor at 20 µM. 190,000 tested, 0.005% active. AID 1229;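 active = diaphorase activity raised at least twofold by the compound at 20 µM; inactive = activation factor below 2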
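System – purified diaphorase enzyme from Clostridium kluyveri · Input – enzyme 0.07 U/mL final · Also added – final NADH 0.114 mM, resazurin 0.1 mM · Measured by – fluorescence of resorufin, 544 nm excitation, 590 nm emission · Timing – 16 min enzyme reaction, ambient temperature · Measure – resorufin increase flagging diaphorase activators or reducers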
L major viab: inhibitors of Leishmania major promastigote growth; 200,000 tested, 9% active; Leishmania major promastigotes, resazurin fluorescence viability; inhibition, % at 10 µM;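 also: promastigotes grown with compound for 44 hours at 28 °C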
G6PDH counter: counter-screen for G6PDH assay hits: L. mesenteroides G6PDH inhibition; Purified L. mesenteroides G6PDH, diaphorase/resazurin coupled fluorescence, 45 min; 200,000 tested, 0.12% active; inhibition, % at 5 µM
* hit, by the source's call; . = no result given. Rule as the data show it, unless noted: active = inhibition above about 50%; inactive = the rest.

SMILES | Diaph inh CS | WT yeast gro inh | Diaph act CS | L major viab | G6PDH counter
Cc1ccc(C(O)c2nc3ccccc3n2C(C)C)cc1 (configuration not stated) | 17 | -4 | 0.8 | 5 | 6
COc1ccccc1CC(Cc1nc2ccccc2[nH]1)c1nc2ccccc2[nH]1 (configuration not stated) | 10 | 11 | 0.9 | 98* | 20
CN(c1cccc(Cl)c1)S(=O)(=O)c1cccc(C(=O)Nc2nc3ccccc3[nH]2)c1 | 12 | 39 | 0.9 | 99* | 6
O=C(CSc1nc2ccccc2[nH]1)Nc1nc(-c2cccc(Br)c2)cs1 | 13 | 88* | 0.9 | 12 | -28
CCC(C)NCCCOc1ccc(C)cc1OC (configuration not stated) | 13 | -10 | 0.9 | 1 | 10
COC(=O)c1ccc(CSc2nnc(C)n2N)o1 | 0 | 5 | 1 | -3 | 7
CN=c1scc(-c2ccc(F)cc2)n1/N=C/c1ccc(O)c(O)c1 | 50* | -14 | 0.5 | 100* | 18
COC(=O)CNC(=O)c1nn(-c2cccc(OC)c2)c(=O)c2ccccc12 | 10 | 5 | 0.9 | -2 | 4
CCN1CCN(C(=O)c2ccc3c(c2)N(Cc2ccc(F)cc2)C(=O)c2ccccc2S3=O)CC1 (configuration not stated) | 10 | 10 | 0.9 | -3 | 9
Cc1ccc(Cn2cnc3ccccc32)cc1 | 6 | 9 | 0.9 | 78* | -2
O=c1cc(C(Cl)(Cl)Cl)oc2c1ccc1ccccc12 | 8 | 78* | 0.9 | 98* | 2
CCOC(=O)c1cnc(-n2nc(C)cc2C)nc1NCCc1ccccc1 | -7 | 74* | 1.1 | 99* | 2
O=C(c1nn2cccnc2c1Cl)N1CCN(c2ccccc2)CC1 | 4 | -6 | 1 | -4 | 0
Cc1sc(NC(=O)C2C3C=CC(C3)C2C(=O)O)c(C(N)=O)c1-c1ccc(C(C)C)cc1 (configuration not stated) | 11 | -9 | 0.9 | -6 | 1
CC/C(=N/Nc1ccc(Cl)cc1)c1cnnc(SC)n1 | 11 | -1 | 0.9 | 54* | 16
O=c1cc(NC2CCCCC2)c2ccccc2o1 | 9 | 12 | 0.9 | 6 | 17
CCOC(=O)c1ccc2c(c1)nc(-c1ccc(F)cc1)c1nccn12 | 7 | 7 | 0.9 | -5 | -2
CCOC(=O)c1sc(C)c2c(=O)n(CCCN3CCOCC3)cnc12 | 3 | -2 | 1 | -2 | 10
Cc1ccc(C)c(N(CC(=O)NC2CCCCC2)C(=O)CCC(=O)Nc2ccccn2)c1 | 0 | . | 1 | 43 | 3
COc1ccc(-c2noc(-c3ccccc3-c3ccccc3)n2)cc1OC | 9 | 75* | 0.9 | -1 | -36
CN1CCN(S(=O)(=O)c2ccc(NC(=O)Nc3cccc(Cl)c3)cc2)CC1 | 13 | -5 | 0.9 | 98* | 12
Cc1ccn2c(Nc3ccccc3C)c(-c3ccccn3)nc2c1 | 9 | 72* | 0.9 | 101* | 20
C1=C(c2ccccc2)Nc2ccccc2N=C1c1ccccc1 | 19 | 41 | 0.8 | 7 | 6
CSc1ccc2c(c1)N(CCC1CCCCN1C)c1ccccc1S2 (configuration not stated) | 10 | 85 | 0.9 | 99* | 10
Cc1cccc(CC(Cc2nc3ccccc3[nH]2)c2nc3ccccc3[nH]2)c1 (configuration not stated) | 13 | 13 | 0.9 | 93* | 6
SMILES | Diaph inh CS | WT yeast gro inh | Diaph act CS | L major viab | G6PDH counter
Cc1cc(C)cc(NC(=S)NCc2ccc3[nH]c4c(c3c2)CCCC4)c1 | 2 | 72* | 1 | 25 | 10
Cc1nc(NCCN2CCOCC2)c2oc3ccccc3c2n1 | 8 | -7 | 0.9 | 36 | -3
CCCN(CCC)CCNC(=O)c1cc2c(=O)n(C)c3ccccc3c2n1C | 11 | 11 | 0.9 | 29 | -38
Nc1c(S(=O)(=O)c2cccc(Cl)c2)c2nc3ccccc3nc2n1/N=C/c1ccc(O)c(O)c1 | 40 | -4 | 0.6 | 100* | -3
O=c1c(CN2CCN(c3ccccn3)CC2)coc2ccccc12 | 12 | -2 | 0.9 | 63* | -5
COc1ccc(-n2c(=O)c3c4c(sc3n3c(=S)[nH]nc23)CCCC4)cc1 | 33 | 12 | 0.7 | 50 | 11
CN(c1ccccc1)c1ccc(/C=C/[N+](=O)[O-])cc1 | -2 | 81 | 1 | 100* | 13
COc1ccc(/C=C2\CCc3ccccc3C2=O)cc1Cn1nc(C)cc1C | 32 | 80* | 0.7 | 74* | 4
CCC(=O)N1CCc2cc(Br)cc(S(=O)(=O)N3CCN(c4ccccn4)CC3)c21 | . | 8 | . | . | .
O=c1[nH]c(C2CC2)nc2sc3c(c12)CCCC3 | 11 | 22 | 0.9 | 11 | 27
O=C1c2sc3nc4n(c(=O)c3c2CCC1Br)CCCCC4 (configuration not stated) | 62* | 10 | 0.4 | 18 | 10
Cc1cc(NC(=O)COC(=O)C(Nc2ccc(C(F)(F)F)cc2Cl)C(C)C)no1 (configuration not stated) | 36 | 79* | 0.6 | 11 | -2
CC1CC(C)(C)CC2(C1)NC(=S)N(c1ccccc1)N2 (configuration not stated) | 4 | 12 | 1 | 4 | 4
CC(=O)C1=C(C)NC(SCC(=O)c2ccccc2)=C(C#N)C1c1ccco1 (configuration not stated) | 36 | 0 | 0.6 | 8 | 0
CC(C)CNC(=O)c1oc2ccccc2c1COc1ccccc1 | 22 | 63* | 0.8 | 6 | 5
Nc1ncn(-c2ncc(C(F)(F)F)cc2Cl)n1 | 11 | 5 | 0.9 | 0 | 7
O=C(CCn1cnc(-c2ccccc2)c1-c1ccccc1)N/N=C/c1ccccc1O | 26 | -11 | 0.7 | 98* | -32
COC(=O)C1CCN(CC(=O)Nc2ccccc2Sc2ccccc2)CC1 | 14 | 12 | 0.9 | 52* | 0
COc1ccc(C(=O)NNC(=S)NC(=O)/C=C/c2cccs2)cc1 | . | 8 | . | 15 | 2
COc1ccc2nc(Nc3nc(CSc4ccc(C)cc4)cc(=O)[nH]3)nc(C)c2c1 | 5 | 34 | 1 | 65* | 1
COC(=O)c1ccc(-c2ccc(/C=N/NC(=O)CC3(C)OCCCO3)o2)cc1 | . | -1 | . | 40 | 10
CCNC(=O)NC(=O)C(C)OC(=O)c1oc2ccccc2c1CSC1CCCCC1 (configuration not stated) | 3 | -3 | 1 | 72* | 1
Cc1cc(C(=O)CCl)c(C)n1CCc1ccc(Cl)cc1 | 14 | 21 | 0.9 | 101* | -1
Cc1ccccc1N=C1NN=C(c2ccccc2F)CS1 | 11 | 25 | 0.9 | 0 | -12
CCn1nc(C)c(CN2CCCC(CO)(Cc3ccccc3)C2)c1C (configuration not stated) | 24 | 1 | 0.8 | 61* | 2
N#Cc1ccsc1NC(=O)c1cnccn1 | . | 1 | . | -2 | .
